Laboratory results as given in ChEMBL document CHEMBL1121766, “Chemical modification of aminoglycosides. 3. Synthesis of 2"-deoxykanamycins from neamine” (1981).
In brackets after ≈: the same amount, converted by molar mass.

Columns and labels:
Pseudomonas aeruginosa [1] = assay: Compound was tested in vitro for antibacterial activity against Pseudomonas aeruginosa UC 95; type: functional
Outline: (§1)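 MIC by microplate broth dilution: serial twofold dilutions of antibiotic in brain-heart infusion broth, each well inoculated with standardized cell suspension to ~10^5 viable cells per mL of drug-supplemented medium. Incubated 37 °C for 20 h; MIC read as lowest concentration inhibiting visible growth.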

Enterococcus faecalis = assay: Compound was tested in vitro for antibacterial activity against Streptococcus faecalis UC 694; type: functional; outline: as §1
[2] = Compound was tested in vitro for antibacterial activity against Salmonella schottmuelleri UC 126; type: functional; outline: as §1
Pseudomonas aeruginosa [3] = assay: Compound was tested in vitro for antibacterial activity against Pseudomonas aeruginosa UC 3679; type: functional; outline: as §1
Staphylococcus aureus = assay: Compound was tested in vitro for antibacterial activity against Staphylococcus aureus UC76; type: functional; outline: as §1
Streptococcus pyogenes = assay: Compound was tested in vitro for antibacterial activity against Streptococcus pyogenes UC 152; type: functional; outline: as §1
Serratia marcescens = assay: Compound was tested in vitro for antibacterial activity against Serratia marcescens UC 131; type: functional; outline: as §1
Streptococcus pneumoniae = assay: Compound was tested in vitro for antibacterial activity against Streptococcus pneumoniae UC 41; type: functional; outline: as §1
Klebsiella pneumoniae = assay: Compound was tested in vitro for antibacterial activity against Klebsiella pneumoniae UC 58; type: functional; outline: as §1
Pseudomonas aeruginosa [4] = assay: Compound was tested in vitro for antibacterial activity against Pseudomonas aeruginosa UC 3683; type: functional; outline: as §1
Pseudomonas aeruginosa [5] = assay: Compound was tested in vitro for antibacterial activity against Pseudomonas aeruginosa UC 6436; type: functional; outline: as §1
Proteus vulgaris = assay: Compound was tested in vitro for antibacterial activity against Proteus vulgaris UC 93; type: functional; outline: as §1
Escherichia coli = assay: Compound was tested in vitro for antibacterial activity against Escherichia coli UC 45; type: functional; outline: as §1
Pseudomonas aeruginosa [6] = assay: Compound was tested in vitro for antibacterial activity against Pseudomonas aeruginosa UC 3680; type: functional; outline: as §1
Salmonella typhi = assay: Compound was tested in vitro for antibacterial activity against Salmonella typhi UC 215; type: functional, Salmonella enterica subsp. enterica serovar Typhi; conditions: Salmonella enterica
Outline: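 Microplate broth dilution: serial twofold antibiotic dilutions in brain-heart infusion broth, inoculated with a standardized cell suspension to a final ~10^5 viable cells per mL. Incubated 37 °C for 20 h. MIC read as the lowest concentration that inhibited visible growth.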

Pseudomonas aeruginosa [7] = assay: Compound was tested in vitro for antibacterial activity against Pseudomonas aeruginosa UC 3681; type: functional; outline: as §1
Pseudomonas aeruginosa [8] = assay: Compound was tested in vitro for antibacterial activity against Pseudomonas aeruginosa UC 3682; type: functional; outline: as §1
Proteus mirabilis = assay: Compound was tested in vitro for antibacterial activity against Proteus mirabilis UC 6671; type: functional; outline: as §1

| Compound | MIC (Pseudomonas aeruginosa [1]) | MIC (Pseudomonas aeruginosa [1]; Pseudomonas aeruginosa, read-out: MIC) | MIC (Enterococcus faecalis) | MIC [2] | MIC (Pseudomonas aeruginosa [3]) | MIC (Staphylococcus aureus) | MIC (Streptococcus pyogenes) | MIC (Serratia marcescens) | MIC (Streptococcus pneumoniae) | MIC (Klebsiella pneumoniae) | MIC (Pseudomonas aeruginosa [4]) | MIC (Pseudomonas aeruginosa [5]) | MIC (Proteus vulgaris) | MIC (Escherichia coli) | MIC (Pseudomonas aeruginosa [6]) | MIC (Salmonella typhi) | MIC (Pseudomonas aeruginosa [7]) | MIC (Pseudomonas aeruginosa [8]) | MIC (Proteus mirabilis) |
| --- | --- | --- | --- | --- | --- | --- | --- | --- | --- | --- | --- | --- | --- | --- | --- | --- | --- | --- | --- |
| NCC1CCC(N)C(OC2C(N)CC(N)C(OC3CC(N)C(O)C(CO)O3)C2O)O1 (stereo not drawn) | 7.8 µg/mL (≈ 17.9 µM) | 15.6 µg/mL (≈ 35.8 µM) | 250 µg/mL (≈ 574 µM) | 15.6 µg/mL (≈ 35.8 µM) | 7.8 µg/mL (≈ 17.9 µM) | < 1 µg/mL | 7.8 µg/mL (≈ 17.9 µM) | 15.6 µg/mL (≈ 35.8 µM) | 250 µg/mL (≈ 574 µM) | 3.9 µg/mL (≈ 8.95 µM) | 7.8 µg/mL (≈ 17.9 µM) | > 125 µg/mL | 31.2 µg/mL (≈ 71.6 µM) | 62.5 µg/mL (≈ 144 µM) | 7.8 µg/mL (≈ 17.9 µM) | 15.6 µg/mL (≈ 35.8 µM) | 15.6 µg/mL (≈ 35.8 µM) | 15.6 µg/mL (≈ 35.8 µM) | 62.5 µg/mL (≈ 144 µM) |
| NCC1OC(OC2C(N)CC(N)C(OC3CC(N)C(O)C(CO)O3)C2O)C(N)C(O)C1O (stereo not drawn) | – | – | 1000 µg/mL (≈ 2140 µM) | 15.6 µg/mL (≈ 33.4 µM) | – | 3.9 µg/mL (≈ 8.34 µM) | 15.6 µg/mL (≈ 33.4 µM) | 31.2 µg/mL (≈ 66.7 µM) | 500 µg/mL (≈ 1070 µM) | 3.9 µg/mL (≈ 8.34 µM) | – | – | – | 31.2 µg/mL (≈ 66.7 µM) | – | – | – | – | 62.5 µg/mL (≈ 134 µM) |
